In brackets after ≈: the same amount, converted by molar mass.
Columns and labels:
[1] = biological target: T1, Phosphatidylinositol 4,5-bisphosphate 3-kinase catalytic subunit delta isoform (Homo sapiens, UniProt O00329)
T1 sequence (O00329 whole entry): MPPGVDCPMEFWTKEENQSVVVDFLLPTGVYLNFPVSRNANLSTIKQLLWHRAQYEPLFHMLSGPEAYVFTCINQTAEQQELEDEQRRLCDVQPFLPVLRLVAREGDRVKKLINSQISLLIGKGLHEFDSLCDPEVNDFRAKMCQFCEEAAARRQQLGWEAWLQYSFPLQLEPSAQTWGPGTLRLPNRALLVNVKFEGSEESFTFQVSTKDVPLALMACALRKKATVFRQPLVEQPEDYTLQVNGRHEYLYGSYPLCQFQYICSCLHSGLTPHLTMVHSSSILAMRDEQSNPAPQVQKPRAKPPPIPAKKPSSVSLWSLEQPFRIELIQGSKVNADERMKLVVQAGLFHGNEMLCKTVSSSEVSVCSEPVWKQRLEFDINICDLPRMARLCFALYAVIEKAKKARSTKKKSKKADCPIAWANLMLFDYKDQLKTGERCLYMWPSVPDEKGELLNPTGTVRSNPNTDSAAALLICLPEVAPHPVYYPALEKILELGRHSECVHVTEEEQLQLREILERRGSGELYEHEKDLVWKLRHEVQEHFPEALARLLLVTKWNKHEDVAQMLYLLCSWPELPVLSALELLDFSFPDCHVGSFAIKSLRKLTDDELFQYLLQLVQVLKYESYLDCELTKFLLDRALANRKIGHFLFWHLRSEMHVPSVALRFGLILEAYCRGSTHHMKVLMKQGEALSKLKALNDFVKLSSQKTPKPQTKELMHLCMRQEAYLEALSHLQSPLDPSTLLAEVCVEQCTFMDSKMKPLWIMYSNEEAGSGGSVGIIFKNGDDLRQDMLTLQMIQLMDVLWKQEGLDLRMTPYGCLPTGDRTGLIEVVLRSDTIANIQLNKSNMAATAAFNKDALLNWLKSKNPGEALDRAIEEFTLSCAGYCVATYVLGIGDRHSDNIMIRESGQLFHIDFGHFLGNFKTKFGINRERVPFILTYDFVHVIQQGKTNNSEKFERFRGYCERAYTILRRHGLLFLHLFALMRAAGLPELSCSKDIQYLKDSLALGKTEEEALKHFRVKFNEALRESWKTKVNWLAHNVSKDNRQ

[2] = species on record: Homo sapiens; assay: Selectivity ratio of IC50 for PI3Kgamma (unknown origin) to IC50 for PI3Kdelta (unknown origin)
In short: (§1)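 Ratio of each isoform's HTRF IC50 to the PI3Kδ HTRF IC50. Enzymes were preincubated 15 min with 4-fold compound dilutions in HEPES pH 7.0, MgCl2, DTT buffer. […] PIP2 was 5 µM for δ and 8 µM for α/β/γ. 60 min reaction, then EDTA quench with GRP-1 PH domain/APC/Eu detection. Four-parameter fit.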

[3] = species on record: Homo sapiens; assay: Selectivity ratio of IC50 for PI3Kalpha (unknown origin) to IC50 for PI3Kdelta (unknown origin)
In short: as §1

[4] = species on record: Homo sapiens; assay: Selectivity ratio of IC50 for PI3Kbeta (unknown origin) to IC50 for PI3Kdelta (unknown origin)
In short: as §1

[5] = biological target: Phosphatidylinositol 4,5-bisphosphate 3-kinase catalytic subunit alpha isoform (Homo sapiens, UniProt P42336); assay: Inhibition of PI3Kalpha (unknown origin) using PIP2 as substrate preincubated for 15 mins followed by substrate addition measured after 60 mins in presence of biotin-labeled PIP3 by HTRF assay
Chain of Phosphatidylinositol 4,5-bisphosphate 3-kinase catalytic subunit alpha isoform (P42336 whole entry, the tested form may be a part, canonical isoform): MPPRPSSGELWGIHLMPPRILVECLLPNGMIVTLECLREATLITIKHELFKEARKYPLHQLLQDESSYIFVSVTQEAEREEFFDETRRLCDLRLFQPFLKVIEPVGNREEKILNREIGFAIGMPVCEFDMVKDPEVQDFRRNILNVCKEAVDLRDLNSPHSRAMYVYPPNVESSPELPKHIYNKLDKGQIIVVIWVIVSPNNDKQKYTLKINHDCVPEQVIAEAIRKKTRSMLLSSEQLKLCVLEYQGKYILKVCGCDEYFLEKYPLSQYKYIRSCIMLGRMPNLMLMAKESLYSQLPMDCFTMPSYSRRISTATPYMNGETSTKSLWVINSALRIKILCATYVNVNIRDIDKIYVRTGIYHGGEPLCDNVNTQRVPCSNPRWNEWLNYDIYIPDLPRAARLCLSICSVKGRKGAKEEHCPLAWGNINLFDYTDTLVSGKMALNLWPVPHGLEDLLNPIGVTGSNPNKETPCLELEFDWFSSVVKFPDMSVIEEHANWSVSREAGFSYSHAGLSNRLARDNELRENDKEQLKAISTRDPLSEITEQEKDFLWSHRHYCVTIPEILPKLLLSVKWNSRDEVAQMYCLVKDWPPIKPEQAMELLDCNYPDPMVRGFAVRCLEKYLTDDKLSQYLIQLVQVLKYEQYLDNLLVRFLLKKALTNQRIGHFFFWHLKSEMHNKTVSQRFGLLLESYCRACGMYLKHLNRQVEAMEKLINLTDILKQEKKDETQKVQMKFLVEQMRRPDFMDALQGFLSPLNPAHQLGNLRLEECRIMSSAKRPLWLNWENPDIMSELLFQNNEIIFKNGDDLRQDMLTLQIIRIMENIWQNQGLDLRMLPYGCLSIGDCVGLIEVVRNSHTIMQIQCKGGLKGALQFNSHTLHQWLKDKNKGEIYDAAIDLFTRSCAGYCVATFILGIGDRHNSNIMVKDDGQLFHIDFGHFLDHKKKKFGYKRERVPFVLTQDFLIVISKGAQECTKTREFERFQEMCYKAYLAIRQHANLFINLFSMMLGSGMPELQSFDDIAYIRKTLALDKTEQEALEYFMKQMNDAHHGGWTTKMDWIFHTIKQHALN
In short: (§2)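 HTRF kinase assay in 50 mM HEPES pH 7.0, 150 mM NaCl, 10 mM MgCl₂, 1 mM DTT. Enzyme preincubated 15 min with 4-fold serially diluted compound. […] Quenched after 60 min with EDTA plus GRP-1 PH domain/streptavidin-APC/Eu-antiGST detection, then equilibrated 60 min in the dark. Data normalized to no-compound and no-enzyme controls. IC50 from four-parameter fit.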

[6] = biological target: Phosphatidylinositol 4,5-bisphosphate 3-kinase catalytic subunit beta isoform (Homo sapiens, UniProt P42338); assay: Inhibition of PI3Kbeta (unknown origin) using PIP2 as substrate preincubated for 15 mins followed by substrate addition measured after 60 mins in presence of biotin-labeled PIP3 by HTRF assay
Chain of Phosphatidylinositol 4,5-bisphosphate 3-kinase catalytic subunit beta isoform (P42338 whole entry, canonical isoform): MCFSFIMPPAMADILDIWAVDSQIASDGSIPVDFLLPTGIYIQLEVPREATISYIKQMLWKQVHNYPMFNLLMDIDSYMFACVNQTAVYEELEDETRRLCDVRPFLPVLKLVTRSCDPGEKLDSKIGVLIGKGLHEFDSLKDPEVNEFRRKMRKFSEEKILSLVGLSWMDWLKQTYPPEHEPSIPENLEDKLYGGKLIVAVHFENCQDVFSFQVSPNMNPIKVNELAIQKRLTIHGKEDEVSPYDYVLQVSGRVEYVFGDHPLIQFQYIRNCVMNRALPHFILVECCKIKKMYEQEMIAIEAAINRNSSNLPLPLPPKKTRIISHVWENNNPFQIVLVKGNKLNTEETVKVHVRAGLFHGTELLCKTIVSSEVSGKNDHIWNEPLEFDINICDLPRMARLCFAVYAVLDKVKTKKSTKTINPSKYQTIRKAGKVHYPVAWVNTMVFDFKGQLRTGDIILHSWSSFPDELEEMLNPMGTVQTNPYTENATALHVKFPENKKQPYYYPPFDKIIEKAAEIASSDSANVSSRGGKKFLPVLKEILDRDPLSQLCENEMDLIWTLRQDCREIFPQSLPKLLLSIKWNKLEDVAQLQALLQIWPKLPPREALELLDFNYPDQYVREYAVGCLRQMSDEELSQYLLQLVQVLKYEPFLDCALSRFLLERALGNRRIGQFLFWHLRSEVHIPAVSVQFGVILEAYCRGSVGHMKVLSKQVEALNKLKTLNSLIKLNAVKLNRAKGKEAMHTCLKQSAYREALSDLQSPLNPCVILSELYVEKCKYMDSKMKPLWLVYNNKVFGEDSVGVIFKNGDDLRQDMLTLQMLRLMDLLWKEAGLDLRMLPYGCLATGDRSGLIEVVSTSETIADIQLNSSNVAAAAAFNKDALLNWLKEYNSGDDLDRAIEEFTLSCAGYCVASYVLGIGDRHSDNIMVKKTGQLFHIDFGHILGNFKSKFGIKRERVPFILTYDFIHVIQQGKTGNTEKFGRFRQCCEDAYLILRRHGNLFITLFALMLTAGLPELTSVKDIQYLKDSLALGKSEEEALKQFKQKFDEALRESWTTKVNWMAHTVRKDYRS
In short: as §2

[7] = biological target: Phosphatidylinositol 4,5-bisphosphate 3-kinase catalytic subunit gamma isoform (Homo sapiens, UniProt P48736); assay: Inhibition of PI3Kgamma (unknown origin) using PIP2 as substrate preincubated for 15 mins followed by substrate addition measured after 60 mins in presence of biotin-labeled PIP3 by HTRF assay
Chain of Phosphatidylinositol 4,5-bisphosphate 3-kinase catalytic subunit gamma isoform (P48736 whole entry, canonical isoform): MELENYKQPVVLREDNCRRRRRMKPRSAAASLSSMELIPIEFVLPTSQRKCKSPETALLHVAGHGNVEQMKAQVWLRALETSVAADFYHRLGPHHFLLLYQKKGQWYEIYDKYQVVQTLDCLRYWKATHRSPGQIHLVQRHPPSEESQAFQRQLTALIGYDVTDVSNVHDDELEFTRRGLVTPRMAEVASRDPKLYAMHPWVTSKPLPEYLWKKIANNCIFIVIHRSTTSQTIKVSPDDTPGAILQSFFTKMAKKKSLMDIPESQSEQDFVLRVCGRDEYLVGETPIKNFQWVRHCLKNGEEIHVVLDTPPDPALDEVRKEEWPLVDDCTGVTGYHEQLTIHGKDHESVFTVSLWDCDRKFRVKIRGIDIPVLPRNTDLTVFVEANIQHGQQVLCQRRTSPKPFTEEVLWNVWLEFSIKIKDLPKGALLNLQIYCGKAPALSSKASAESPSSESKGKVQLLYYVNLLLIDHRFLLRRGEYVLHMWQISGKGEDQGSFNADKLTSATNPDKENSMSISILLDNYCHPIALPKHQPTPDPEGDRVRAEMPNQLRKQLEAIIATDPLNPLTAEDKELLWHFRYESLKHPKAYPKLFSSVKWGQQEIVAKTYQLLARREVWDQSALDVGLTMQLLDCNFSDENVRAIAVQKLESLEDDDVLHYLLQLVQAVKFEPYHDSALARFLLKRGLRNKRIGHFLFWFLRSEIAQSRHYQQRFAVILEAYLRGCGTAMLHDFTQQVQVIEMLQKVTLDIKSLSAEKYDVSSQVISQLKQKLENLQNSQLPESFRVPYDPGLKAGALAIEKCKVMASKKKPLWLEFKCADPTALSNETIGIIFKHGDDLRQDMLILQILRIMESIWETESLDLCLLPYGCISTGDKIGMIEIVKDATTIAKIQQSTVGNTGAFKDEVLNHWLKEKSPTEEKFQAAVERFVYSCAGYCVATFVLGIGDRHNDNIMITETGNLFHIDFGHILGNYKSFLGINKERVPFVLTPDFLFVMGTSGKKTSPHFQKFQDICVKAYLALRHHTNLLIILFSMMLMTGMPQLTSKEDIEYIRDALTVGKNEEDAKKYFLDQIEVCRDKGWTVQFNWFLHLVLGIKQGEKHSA
In short: as §2

[8] = Lipophilicity, log D of compound at pH 7.4 by chromatographic method; assay type: physicochemical; conditions: buffer
[9] = Kinetic solubility in phosphate buffered saline at pH 7.4 after 1 hr by chemiluminescent nitrogen detection method; assay type: physicochemical; conditions: read-out: Kinetic_solubility
In short: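 The sample was then filtered, and the filtrate was quantified by calibrated flow-injection chemiluminescent nitrogen detection. Standard error was ±30 µM, and the upper limit was 500 µM from the 10 mM stock.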

[10] = biological target: Albumin (Homo sapiens, UniProt P02768); assay: Binding affinity to human serum albumin by HPLC analysis; assay type: ADME; conditions: read-out: PB (converted)
Chain of Albumin (P02768 whole entry, canonical isoform): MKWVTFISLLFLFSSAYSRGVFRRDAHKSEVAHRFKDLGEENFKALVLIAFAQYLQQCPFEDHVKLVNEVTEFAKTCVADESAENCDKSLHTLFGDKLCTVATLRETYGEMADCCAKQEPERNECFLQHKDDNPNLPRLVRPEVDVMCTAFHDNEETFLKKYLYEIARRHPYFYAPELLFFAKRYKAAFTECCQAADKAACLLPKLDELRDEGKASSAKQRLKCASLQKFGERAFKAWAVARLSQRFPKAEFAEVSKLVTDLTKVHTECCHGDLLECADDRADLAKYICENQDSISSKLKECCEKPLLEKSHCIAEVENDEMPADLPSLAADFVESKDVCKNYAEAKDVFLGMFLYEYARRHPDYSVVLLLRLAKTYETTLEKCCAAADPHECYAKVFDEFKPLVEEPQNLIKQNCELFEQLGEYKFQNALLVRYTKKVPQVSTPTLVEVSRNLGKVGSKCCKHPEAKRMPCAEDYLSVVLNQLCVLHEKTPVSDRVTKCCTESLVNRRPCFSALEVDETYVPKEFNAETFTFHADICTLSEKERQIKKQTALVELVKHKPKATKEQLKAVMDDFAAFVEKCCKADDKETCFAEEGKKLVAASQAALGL

[11] = biological target: Phosphatidylinositol 4,5-bisphosphate 3-kinase catalytic subunit delta isoform (Homo sapiens) (UniProt O00329); assay: Ratio of IC50 for PI3Kdelta in human PBMC to IC50 for PI3Kdelta (unknown origin)
[12] = biological target: T1, Phosphatidylinositol 4,5-bisphosphate 3-kinase catalytic subunit delta isoform; remark: listed apart in the source
[13] = Volume of distribution at steady state in Sprague-Dawley rat at 3 mg/kg, po or 1 mg/kg, iv measured up to 7 hrs by LC-MS/MS analysis; assay type: ADME, organism-based; conditions: in vivo, read-out: Vdss
In short: (§3)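 Male Sprague Dawley rats, n = 2 per route, were dosed discretely at 3 mg/kg orally or 1 mg/kg intravenously. The dosing solution was DMSO/PEG200/water (5:45:50 v/v/v). Serial tail-vein blood samples were taken over 0–7 h, and parent compound was quantified by LC–MS/MS. Parameters were estimated by noncompartmental analysis.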

[14] = Clearance in mouse liver microsomes at 0.5 uM measured up to 30 mins by LC-MS/MS analysis; assay type: ADME, Microsome; conditions: 0.5 h
[15] = Oral bioavailability in Sprague-Dawley rat at 3 mg/kg measured up to 7 hrs by LC-MS/MS analysis; assay type: ADME, organism-based; conditions: in vivo; for F: 7 h
In short: as §3

[16] = Half life in Sprague-Dawley rat at 1 mg/kg, iv by LC-MS/MS analysis; assay type: ADME, organism-based; conditions: in vivo
In short: (§4)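 Male Sprague Dawley rats (n = 2/route), intravenous dose as a solution in DMSO/PEG200/water (5:45:50 v/v/v) at 2 mL/kg. Serial tail-vein blood sampling over 0–7 h. LC–MS/MS quantification of parent. Noncompartmental analysis.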

[17] = Clearance in human liver microsomes at 0.5 uM measured up to 30 mins by LC-MS/MS analysis; assay type: ADME, Microsome; conditions: 0.5 h
[18] = AUC (0 to t) in Sprague-Dawley rat at 3 mg/kg, po measured up to 7 hrs by LC-MS/MS analysis; assay type: ADME, organism-based; parameters: dose 3 mg/kg, time < 7 hr, route oral; conditions: in vivo
In short: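 Male Sprague Dawley rats were given a single oral dose of 3 mg/kg in DMSO/PEG200/water (5:45:50 v/v/v) at 6 mL/kg, with n = 2 per route. Blood was sampled serially from the tail vein over 0–7 h. Parent compound was quantified by LC–MS/MS, and parameters were derived by noncompartmental analysis.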

[19] = Clearance in rat liver microsomes at 0.5 uM measured up to 30 mins by LC-MS/MS analysis; assay type: ADME, Microsome; conditions: 0.5 h
In short: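 Rat liver microsomes (0.5 mg protein/mL) prewarmed 10 min at 37 °C, started with NADPH regeneration system. Final compound 0.5 μM. Sampled at 0, 3, 6, 12 and 30 min into acetonitrile with internal standard. Peak area ratios by LC–MS/MS fitted to log-linear decline. Clearance scaled by protein concentration, incubation volume and 52.5 mg microsomal protein/g liver.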

[20] = AUC(infinity) in Sprague-Dawley rat at 3 mg/kg, po measured up to 7 hrs by LC-MS/MS analysis; assay type: ADME, organism-based; parameters: dose 3 mg/kg, time infinity, route oral; conditions: in vivo
In short: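 Male Sprague Dawley rats (n = 2/route), oral dose in DMSO/PEG200/water (5:45:50 v/v/v) at 6 mL/kg. Serial tail-vein bleeds over 0–7 h. Parent compound quantified by LC–MS/MS. Parameters from noncompartmental analysis.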

[21] = Cmax in Sprague-Dawley rat at 3 mg/kg, po measured up to 7 hrs by LC-MS/MS analysis; assay type: ADME, organism-based; parameters: dose 3 mg/kg, route oral; conditions: in vivo
[22] = Clearance in Sprague-Dawley rat at 1 mg/kg, iv measured up to 7 hrs by LC-MS/MS analysis; assay type: ADME, organism-based; conditions: in vivo
In short: as §4

Row | SMILES | IC50 [1] [nM] | Ratio IC50 [2] | Ratio IC50 [3] | Ratio IC50 [4] | chromatographic logD [8] | solubility kinetic at 1 h [9] [µg/mL] | fraction unbound [10] | Vd [13] [L/kg] | CLH [14] [mL/min/g] | half-life [16] [h] | CLH [17] [mL/min/g] | CLH [19] [mL/min/g] | other results
1 | COc1ncc(-c2cc3c(c(-c4ccccn4)c2)COC3)cc1NS(C)(=O)=O | 63.1 | 6 | 10 | 20 |  |  |  |  |  |  |  |  | 
2 | COc1ncc(-c2cc(NC(=O)c3csc(C)n3)c3cn[nH]c3c2)cc1NS(C)(=O)=O |  | 16 | 63 | 63 |  |  |  |  |  |  |  |  | 
3 | COc1ncc(-c2cc3c(c(NC(=O)c4csc(C)n4)c2)COC3)cc1NS(C)(=O)=O | 7.94 | 25 | 50 | 63 |  |  |  |  |  |  |  |  | 
4 | COc1ncc(-c2cc3c(c(NC(C)=O)c2)COC3)cc1NS(C)(=O)=O | 398 | 13 | 4 | 13 |  |  |  |  |  |  |  |  | 
5 | COc1ncc(-c2ccc3c(c2)COC3)cc1NS(C)(=O)=O | 794 | 4 | 5 | 2.5 | 3.5 | 92 (≈ 287 µM) |  |  |  |  |  |  | IC50 [5]: 3980 nM; IC50 [6]: 2000 nM; IC50 [7]: 3160 nM
6 | COc1ncc(-c2ccc3cn[nH]c3c2)cc1NS(C)(=O)=O |  |  |  |  | 2.6 | 31 (≈ 97.4 µM) |  |  |  |  |  |  | IC50 [5]: 7940 nM; IC50 [6]: 7940 nM; IC50 [7]: 2510 nM
7 | COc1ncc(-c2cc3c(c(NC(=O)c4cccc(C)n4)c2)COC3)cc1NS(C)(=O)=O | 5.01 | 25 | 50 | 126 |  | 50 (≈ 110 µM) | 0.07 | 1.6 | 1.4 | 3.4 | < 0.5 | 1.2 | Ratio IC50 [11]: > 10; IC50 [12]: 200 nM; F [15]: 1.5%; AUCt [18]: 42 ng·h/mL
8 | COc1ncc(-c2cc(-c3ncc(CN4C[C@@H](C)O[C@@H](C)C4)o3)c3cn[nH]c3c2)cc1NS(C)(=O)=O |  |  |  |  | 3.3 | 182 (≈ 355 µM) | 0.1 | 3.5 | 5.9 | 2.6 | 3.2 | 1.9 | AUC(0-inf) ([20]; Sprague-Dawley): < 24 ng·h/mL; Cmax [21]: < 2 ng/mL; clearance [22]: 50 mL/min/kg; bioavailability ([15]; Sprague-Dawley): < 2%
9 | COc1ncc(-c2cc3c(c(-c4nnc(C)o4)c2)COC3)cc1NS(C)(=O)=O | 20 | 5 | 5 | 13 |  | 195 (≈ 485 µM) | 0.1 | 0.5 | 1 | 0.9 | < 0.5 | < 0.5 | AUC ([20]; 7 h): 1370 ng·h/mL; Ratio IC50 [11]: > 10; IC50 [12]: 200 nM; F [15]: 56%
